Data published in ChEMBL document CHEMBL4382238, “Synthesis of isatin based N1-alkylated 3-β-C-glycoconjugated-oxopropylidene oxindoles as potent antiplasmodial agents” (Eur J Med Chem, 2019).

Tests used:
[1] = system: Plasmodium falciparum; experiment: Antiplasmodial activity against chloroquine-sensitive Plasmodium falciparum 3D7 asynchronous cultures infected in human erythrocytes after 72 hrs by SYBR green1 staining based fluorescence assay; assay type: functional, organism-based; conditions: 3D7, 72 h
Procedure, shortened: (§1)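 Parasites kept in human erythrocytes at 5% hematocrit in RPMI-1640 (HEPES) with 0.5% AlbuMaxII, 0.2% glucose, bicarbonate, 15 µM hypoxanthine, 37 °C CO2. Two-fold serial dilutions spanning […]; asynchronous culture at 0.8-1% parasitaemia, 1% haematocrit; 72 h, 37 °C. Lytic buffer with SYBR Green (1x final), 2 h dark, RT; Ex 485/Em 535 nm. IC50 from DNA signal versus drug-free controls; at least duplicate determinations.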

[2] = system: Plasmodium falciparum; experiment: Antiplasmodial activity against chloroquine-resistant Plasmodium falciparum K1 asynchronous cultures infected in human erythrocytes after 72 hrs by SYBR green1 staining based fluorescence assay; assay type: functional, organism-based; conditions: K1, 72 h; procedure, shortened: as §1
[3] = Cytotoxicity against African green monkey Vero cells measured after 72 hrs by resazurin assay; assay type: cell-based; conditions: chlorocebus sabaeus
Procedure, shortened: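 VERO monkey kidney cells grown in MEM with 15% FBS under 5% CO2 at 37 °C. Cells exposed to serial drug dilutions for three days. 10% resazurin then added as viability marker. Fluorescence read at excitation 530 ± 25 nm and emission 590 ± 25 nm to calculate median cytotoxic concentration (CC50). Values are the average of at least duplicate determinations.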

[4] = Selectivity index, ratio of CC50 for African green monkey Vero cells to IC50 for chloroquine-sensitive Plasmodium falciparum 3D7 asynchronous cultures infected in human erythrocytes; assay type: toxicity, cell-based; conditions: read-out: Ratio CC50/IC50
[5] = Selectivity index, ratio of CC50 for African green monkey Vero cells to IC50 for chloroquine-resistant Plasmodium falciparum K1 asynchronous cultures infected in human erythrocytes; assay type: toxicity, cell-based; conditions: read-out: Ratio CC50/IC50

Row | SMILES | IC50 [1] [µM] | IC50 [2] [µM] | CC50 at 72 h [3] [µM] | selectivity ratio [4] | selectivity ratio [5]
1 | CCCCN1C(=O)/C(=C\C(=O)C[C@@H]2O[C@H](COC(C)=O)[C@@H](OC(C)=O)[C@H](OC(C)=O)[C@H]2OC(C)=O)c2cc(Cl)ccc21 | 0.18 | 0.22 | 88.9 | 494 | 404
2 | CC(=O)OC[C@H]1O[C@@H](CC(=O)/C=C2\C(=O)N(Cc3ccccc3)c3ccccc32)[C@H](OC(C)=O)[C@@H](OC(C)=O)[C@@H]1OC(C)=O | 0.77 | 0.29 | 71.2 | 92.4 | 245
3 | CC(=O)OC[C@H]1O[C@@H](CC(=O)/C=C2\C(=O)N(Cc3ccc(F)cc3)c3ccccc32)[C@H](OC(C)=O)[C@@H](OC(C)=O)[C@@H]1OC(C)=O | 0.47 | 1.19 | 119 | 253 | 100
4 | CCCCN1C(=O)/C(=C\C(=O)C[C@@H]2O[C@H](COC(C)=O)[C@@H](OC(C)=O)[C@H](OC(C)=O)[C@H]2OC(C)=O)c2ccccc21 | 2.61 | 1.84 | 126 | 48.1 | 68.2
5 | CCCN1C(=O)C(O)(CC(=O)C[C@@H]2O[C@H](COC(C)=O)[C@@H](OC(C)=O)[C@H](OC(C)=O)[C@H]2OC(C)=O)c2cc(Cl)ccc21 (stereo partly drawn) | > 5 | > 5 | – | – | –
6 | CC(=O)OC[C@H]1O[C@@H](CC(=O)/C=C2\C(=O)N(Cc3ccc(Br)cc3)c3ccc(Cl)cc32)[C@H](OC(C)=O)[C@@H](OC(C)=O)[C@@H]1OC(C)=O | 0.24 | 0.15 | 93.3 | 389 | 622
7 | CC(=O)OC[C@H]1O[C@@H](CC(=O)CC2(O)C(=O)N(CCc3ccccc3)c3ccc(Cl)cc32)[C@H](OC(C)=O)[C@@H](OC(C)=O)[C@@H]1OC(C)=O (stereo partly drawn) | > 5 | > 5 | – | – | –
8 | CC(=O)OC[C@H]1O[C@@H](CC(=O)CC2(O)C(=O)N(Cc3cccc(C)c3)c3ccccc32)[C@H](OC(C)=O)[C@@H](OC(C)=O)[C@@H]1OC(C)=O (stereo partly drawn) | > 5 | > 5 | – | – | –
9 | CC(=O)OC[C@H]1O[C@@H](CC(=O)/C=C2\C(=O)N(CCc3ccccc3)c3ccc(Cl)cc32)[C@H](OC(C)=O)[C@@H](OC(C)=O)[C@@H]1OC(C)=O | 0.11 | 0.94 | 93 | 845 | 98.9
10 | CC(=O)OC[C@H]1O[C@@H](CC(=O)/C=C2\C(=O)N(CCc3ccccc3)c3ccccc32)[C@H](OC(C)=O)[C@@H](OC(C)=O)[C@@H]1OC(C)=O | 0.95 | 0.75 | 64.7 | 68.1 | 86.2
11 | CCCN1C(=O)/C(=C\C(=O)C[C@@H]2O[C@H](COC(C)=O)[C@@H](OC(C)=O)[C@H](OC(C)=O)[C@H]2OC(C)=O)c2cc(Cl)ccc21 | 1.18 | 0.4 | 95.5 | 81 | 239
12 | CC(=O)OC[C@H]1O[C@@H](CC(=O)/C=C2\C(=O)N(Cc3ccccc3)c3ccc(Cl)cc32)[C@H](OC(C)=O)[C@@H](OC(C)=O)[C@@H]1OC(C)=O | 0.26 | 0.31 | 91.2 | 351 | 294
13 | CC(=O)OC[C@H]1O[C@@H](CC(=O)/C=C2\C(=O)N(Cc3cccc(C)c3)c3ccccc32)[C@H](OC(C)=O)[C@@H](OC(C)=O)[C@@H]1OC(C)=O | 0.53 | 0.3 | 72.5 | 137 | 242
14 | CCN(CC)CCCC(C)Nc1ccnc2cc(Cl)ccc12 (stereo not drawn) [CHLOROQUINE] | – | – | > 500 | – | –
15 | CC(=O)OC[C@H]1O[C@@H](CC(=O)CC2(O)C(=O)N(Cc3ccccc3)c3ccccc32)[C@H](OC(C)=O)[C@@H](OC(C)=O)[C@@H]1OC(C)=O (stereo partly drawn) | > 5 | > 5 | – | – | –
16 | CCCCN1C(=O)C(O)(CC(=O)C[C@@H]2O[C@H](COC(C)=O)[C@@H](OC(C)=O)[C@H](OC(C)=O)[C@H]2OC(C)=O)c2cc(Cl)ccc21 (stereo partly drawn) | > 5 | > 5 | – | – | –
17 | CC(=O)OC[C@H]1O[C@@H](CC(=O)/C=C2\C(=O)N(Cc3ccc(F)cc3)c3ccc(Cl)cc32)[C@H](OC(C)=O)[C@@H](OC(C)=O)[C@@H]1OC(C)=O | 0.32 | 0.25 | 107 | 335 | 429

Row | SMILES | IC50 [1] [µM] | IC50 [2] [µM] | CC50 at 72 h [3] [µM] | selectivity ratio [4] | selectivity ratio [5]
18 | CC(=O)OC[C@H]1O[C@@H](CC(=O)/C=C2\C(=O)Nc3ccc(Cl)cc32)[C@H](OC(C)=O)[C@@H](OC(C)=O)[C@@H]1OC(C)=O | 2.68 | 2.52 | 122 | 45.5 | 48.4
19 | CC(=O)OC[C@H]1O[C@@H](CC(=O)/C=C2\C(=O)N(Cc3ccc(Br)cc3)c3ccccc32)[C@H](OC(C)=O)[C@@H](OC(C)=O)[C@@H]1OC(C)=O | 0.23 | 0.8 | 76.5 | 333 | 95.7
20 | CC(=O)OC[C@H]1O[C@@H](CC(=O)CC2(O)C(=O)Nc3ccccc32)[C@H](OC(C)=O)[C@@H](OC(C)=O)[C@@H]1OC(C)=O (stereo partly drawn) | > 5 | > 5 | – | – | –
21 | CC(=O)OC[C@H]1O[C@@H](CC(=O)CC2(O)C(=O)N(Cc3ccc(F)cc3)c3ccccc32)[C@H](OC(C)=O)[C@@H](OC(C)=O)[C@@H]1OC(C)=O (stereo partly drawn) | > 5 | > 5 | – | – | –
22 | CC(=O)OC[C@H]1O[C@@H](CC(=O)/C=C2\C(=O)Nc3ccccc32)[C@H](OC(C)=O)[C@@H](OC(C)=O)[C@@H]1OC(C)=O | 4.27 | > 5 | 127 | 29.8 | < 25.4
23 | CC(=O)OC[C@H]1O[C@@H](CC(=O)/C=C2\C(=O)N(Cc3cccc(C)c3)c3ccc(Cl)cc32)[C@H](OC(C)=O)[C@@H](OC(C)=O)[C@@H]1OC(C)=O | 0.17 | 1.04 | 91 | 535 | 87.5
24 | CCCN1C(=O)C(O)(CC(=O)C[C@@H]2O[C@H](COC(C)=O)[C@@H](OC(C)=O)[C@H](OC(C)=O)[C@H]2OC(C)=O)c2ccccc21 (stereo partly drawn) | > 5 | > 5 | – | – | –
25 | CC(=O)OC[C@H]1O[C@@H](CC(=O)CC2(O)C(=O)N(Cc3ccc(F)cc3)c3ccc(Cl)cc32)[C@H](OC(C)=O)[C@@H](OC(C)=O)[C@@H]1OC(C)=O (stereo partly drawn) | 3.54 | 2.26 | – | – | –
26 | CC(=O)OC[C@H]1O[C@@H](CC(=O)CC2(O)C(=O)N(Cc3ccc(Br)cc3)c3ccc(Cl)cc32)[C@H](OC(C)=O)[C@@H](OC(C)=O)[C@@H]1OC(C)=O (stereo partly drawn) | > 5 | 4.81 | – | – | –
27 | CC(=O)OC[C@H]1O[C@@H](CC(=O)CC2(O)C(=O)Nc3ccc(Cl)cc32)[C@H](OC(C)=O)[C@@H](OC(C)=O)[C@@H]1OC(C)=O (stereo partly drawn) | > 5 | > 5 | – | – | –
28 | CC(=O)OC[C@H]1O[C@@H](CC(=O)CC2(O)C(=O)N(Cc3ccccc3)c3ccc(Cl)cc32)[C@H](OC(C)=O)[C@@H](OC(C)=O)[C@@H]1OC(C)=O (stereo partly drawn) | > 5 | > 5 | – | – | –
29 | CCCCN1C(=O)C(O)(CC(=O)C[C@@H]2O[C@H](COC(C)=O)[C@@H](OC(C)=O)[C@H](OC(C)=O)[C@H]2OC(C)=O)c2ccccc21 (stereo partly drawn) | > 5 | > 5 | – | – | –
30 | CC(=O)OC[C@H]1O[C@@H](CC(=O)CC2(O)C(=O)N(CCc3ccccc3)c3ccccc32)[C@H](OC(C)=O)[C@@H](OC(C)=O)[C@@H]1OC(C)=O (stereo partly drawn) | > 5 | > 5 | – | – | –
31 | CC(=O)OC[C@H]1O[C@@H](CC(=O)CC2(O)C(=O)N(Cc3cccc(C)c3)c3ccc(Cl)cc32)[C@H](OC(C)=O)[C@@H](OC(C)=O)[C@@H]1OC(C)=O (stereo partly drawn) | > 5 | > 5 | – | – | –
32 | CC(=O)OC[C@H]1O[C@@H](CC(=O)CC2(O)C(=O)N(Cc3ccc(Br)cc3)c3ccccc32)[C@H](OC(C)=O)[C@@H](OC(C)=O)[C@@H]1OC(C)=O (stereo partly drawn) | > 5 | > 5 | – | – | –
33 | CCCN1C(=O)/C(=C\C(=O)C[C@@H]2O[C@H](COC(C)=O)[C@@H](OC(C)=O)[C@H](OC(C)=O)[C@H]2OC(C)=O)c2ccccc21 | 3.59 | > 5 | 125 | 34.7 | < 24.9
